Laboratory results: ChEMBL document CHEMBL1156815, “Synthesis and opioid activity of enantiomeric N-substituted 2,3,4,4a,5,6,7,7a-octahydro-1H-benzofuro[3,2-e]isoquinolines” (J Med Chem, 2010)

Columns and labels:
Homo sapiens [1] = organism: Homo sapiens; test: Selectivity index, ratio of Ki for human kappa opioid receptor to human mu opioid receptor
Rattus norvegicus = organism: Rattus norvegicus; test: Selectivity index, ratio of Ki for rat brain sigma2 receptor to Ki for rat brain sigma1 receptor
Homo sapiens [2] = organism: Homo sapiens; test: Selectivity index, ratio of Ki for human delta opioid receptor to human mu opioid receptor
Mu-type opioid receptor [3] = molecular target: T1, Mu-type opioid receptor (Homo sapiens, UniProt P35372); test: biochemical; format: cell-based, CHO
[4] = Displacement of [3H]di-O-tolyguanidine from sigma2 receptor in rat brain homogenate; format: tissue-based
[5] = molecular target: T2, Kappa-type opioid receptor (Homo sapiens, UniProt P41145); test: biochemical; format: cell-based, CHO
[6] = molecular target: Sigma non-opioid intracellular receptor 1 (Rattus norvegicus, UniProt Q9R0C9); test: Displacement of [3H](+)-pentazocine from sigma1 receptor in rat brain homogenate; format: tissue-based
How it was run: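 Rat brain homogenate binding. Nonspecific binding defined with haloperidol. Means ± SEM from replicate assays.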

[7] = molecular target: T3, Delta-type opioid receptor (Homo sapiens, UniProt P41143); test: Displacement of [125I]OXY from human delta opioid receptor expressed in CHO cells; format: cell-based
[8] = Binding affinity to sigma receptor
[9] = molecular target: T2, Kappa-type opioid receptor; settings: CHO
Mu-type opioid receptor [10] = molecular target: T1, Mu-type opioid receptor; settings: CHO
[11] = molecular target: T3, Delta-type opioid receptor; settings: CHO
[12] = molecular target: T2, Kappa-type opioid receptor; settings: CHO; remark: listed apart in the source
Mu-type opioid receptor [13] = molecular target: T1, Mu-type opioid receptor; settings: CHO; remark: listed apart in the source
[14] = molecular target: T3, Delta-type opioid receptor; test: Binding affinity to human delta opioid receptor expressed in CHO cells; format: cell-based
Mu-type opioid receptor [15] = molecular target: T1, Mu-type opioid receptor; test: Binding affinity to human mu opioid receptor expressed in CHO cells; format: cell-based
[16] = molecular target: T3, Delta-type opioid receptor; test: Agonist activity at human delta opioid receptor expressed in CHO cells assessed as stimulation of [35S]GTPgammaS binding relative to 500 nM SNC80; format: functional, cell-based
How it was run: (§1)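 [35S]GTPgammaS binding stimulation at the delta receptor, n = 3, reported with SD.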

[17] = molecular target: T3, Delta-type opioid receptor; test: Agonist activity at human delta opioid receptor expressed in CHO cells assessed as stimulation of [35S]GTPgammaS binding; format: functional, cell-based; how it was run: as §1

Sigma non-opioid intracellular receptor 1, sequence (Q9R0C9 whole entry): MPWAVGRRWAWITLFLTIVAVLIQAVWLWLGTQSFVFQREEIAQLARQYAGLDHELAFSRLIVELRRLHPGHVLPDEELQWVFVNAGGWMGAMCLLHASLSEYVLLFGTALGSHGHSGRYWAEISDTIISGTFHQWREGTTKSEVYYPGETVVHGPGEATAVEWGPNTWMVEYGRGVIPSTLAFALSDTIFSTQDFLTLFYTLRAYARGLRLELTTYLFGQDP
T3 sequence (P41143 whole entry): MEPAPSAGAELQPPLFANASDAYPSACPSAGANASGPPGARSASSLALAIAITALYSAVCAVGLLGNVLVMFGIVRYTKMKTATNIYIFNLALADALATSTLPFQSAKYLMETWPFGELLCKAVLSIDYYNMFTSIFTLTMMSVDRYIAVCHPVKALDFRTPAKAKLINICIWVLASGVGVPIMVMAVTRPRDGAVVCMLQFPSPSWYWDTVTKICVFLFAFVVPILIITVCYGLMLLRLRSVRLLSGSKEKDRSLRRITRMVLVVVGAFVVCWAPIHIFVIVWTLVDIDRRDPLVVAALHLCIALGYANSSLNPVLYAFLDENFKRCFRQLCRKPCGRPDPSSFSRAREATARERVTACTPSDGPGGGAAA
T1 sequence (P35372 whole entry): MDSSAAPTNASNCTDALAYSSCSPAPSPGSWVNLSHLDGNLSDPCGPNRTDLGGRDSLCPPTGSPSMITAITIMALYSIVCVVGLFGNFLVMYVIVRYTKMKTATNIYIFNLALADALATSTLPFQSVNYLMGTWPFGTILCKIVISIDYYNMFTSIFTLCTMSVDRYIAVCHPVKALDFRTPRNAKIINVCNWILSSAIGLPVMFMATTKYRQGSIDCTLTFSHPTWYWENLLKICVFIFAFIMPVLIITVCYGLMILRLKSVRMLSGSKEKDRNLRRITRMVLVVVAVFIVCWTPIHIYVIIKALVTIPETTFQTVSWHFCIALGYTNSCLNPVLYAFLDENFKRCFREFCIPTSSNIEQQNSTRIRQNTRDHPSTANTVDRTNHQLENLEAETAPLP
T2 sequence (P41145 whole entry): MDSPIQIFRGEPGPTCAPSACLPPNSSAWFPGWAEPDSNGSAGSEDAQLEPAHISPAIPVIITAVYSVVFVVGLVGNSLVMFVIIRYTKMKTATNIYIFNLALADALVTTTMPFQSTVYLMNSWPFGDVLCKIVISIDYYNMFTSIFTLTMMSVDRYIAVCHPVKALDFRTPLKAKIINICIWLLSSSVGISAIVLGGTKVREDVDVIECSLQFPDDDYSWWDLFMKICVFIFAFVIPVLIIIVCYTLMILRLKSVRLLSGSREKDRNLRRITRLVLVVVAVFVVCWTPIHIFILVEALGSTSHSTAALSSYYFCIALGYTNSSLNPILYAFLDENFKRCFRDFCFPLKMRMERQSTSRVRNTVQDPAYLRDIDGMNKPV

Structure (SMILES)	Ratio Ki (Homo sapiens [1])	Ki (Mu-type opioid receptor [3]) [nM]	Ki [4] [nM]	Ki [5] [nM]	Ki [6] [nM]	Ki [7] [nM]	also measured
Oc1cccc2c1O[C@H]1CCC[C@H]3CN(CCc4ccccc4)CC[C@@]231 (stereo in doubt; (+)-1c) [listing 1 of 2 here]	4.5						Ratio Ki (Rattus norvegicus): 2; Ratio Ki (Homo sapiens [2]): 18
Oc1cccc2c1O[C@H]1CCC[C@H]3CN(CC4CC4)CC[C@@]231 (stereo in doubt; (+)-1b) [listing 1 of 2 here]		1330	1030	699	201	> 10000	
Oc1cccc2c1O[C@H]1CCC[C@H]3CN(CC4CC4)CC[C@@]231 (racemic)							Ki [8]: 21 nM
COc1cccc2c1O[C@H]1CCC[C@@H]3CN(C)CC[C@@]231 (stereo in doubt; (+)-4) [listing 1 of 2 here]	< 0.19						
COc1cccc2c1O[C@H]1CCC[C@H]3CN(C)CC[C@@]231 (stereo in doubt; (-)-3a) [listing 1 of 2 here]		236	7480	3470	> 10000	9750	
COc1cccc2c1O[C@H]1CCC[C@H]3CN(C)CC[C@@]231 (stereo in doubt; (+)-3a) [listing 1 of 2 here]		7610	> 10000	7230	658	> 10000	
COc1cccc2c1O[C@H]1CCC[C@H]3CN(CC4CC4)CC[C@@]231 (stereo in doubt; (-)-3b) [listing 1 of 2 here]	1.4						Ratio Ki (Rattus norvegicus): 11; Ratio Ki (Homo sapiens [2]): 18
COc1cccc2c1O[C@H]1CCC[C@H]3CN(C)CC[C@@]231 (stereo in doubt; (-)-3a) [listing 2 of 2 here]	15						Ratio Ki (Rattus norvegicus): < 0.7; Ratio Ki (Homo sapiens [2]): 41
COc1cccc2c1O[C@H]1CCC[C@H]3CN(CCc4ccccc4)CC[C@@]231 (stereo in doubt; (-)-3c) [listing 1 of 2 here]		24	3270	1850	560	490	
COc1cccc2c1O[C@H]1CCC[C@H]3CN(CCc4ccccc4)CC[C@@]231 (stereo in doubt; (+)-3c) [listing 1 of 2 here]		145	2550	1140	278	8390	
Oc1cccc2c1O[C@H]1CCC[C@H]3CN(CC4CC4)CC[C@@]231 (stereo in doubt; (-)-1b) [listing 1 of 2 here]	1.3						ED50 [9]: 2.3 nM; Ke (Mu-type opioid receptor [10]): 0.22 nM; Ke [11]: 20 nM; Ratio Ki (Rattus norvegicus): > 25; Ratio Ki (Homo sapiens [2]): 25
Oc1cccc2c1O[C@H]1CCC[C@H]3CN(CC4CC4)CC[C@@]231 (stereo in doubt; (+)-1b) [listing 2 of 2 here]	0.53						Ratio Ki (Rattus norvegicus): 5.1
C[C@@H](NC(=O)[C@@H](N)Cc1ccc(O)cc1)C(=O)NCC(=O)N(C)[C@@H](Cc1ccccc1)C(=O)NCCO							ED50 [9]: 8940 nM
CN1CC[C@]23c4cccc(O)c4O[C@H]2CCC[C@H]3C1 (stereo in doubt; (-)-1a) [listing 1 of 2 here]							Ke [12]: 80 nM; ED50 (Mu-type opioid receptor [13]): 19 nM
C=CCN1CC[C@]23c4c5ccc(O)c4O[C@H]2C(=O)CC[C@@]3(O)[C@H]1C5 [NALOXONE]			> 10000				
COc1cccc2c1O[C@H]1CCC[C@H]3CN(CCc4ccccc4)CC[C@@]231 (stereo in doubt; (-)-3c) [listing 2 of 2 here]	77						Ratio Ki (Rattus norvegicus): 5.8; Ratio Ki (Homo sapiens [2]): 20
CN1CC[C@]23c4cccc(O)c4O[C@H]2CCC[C@H]3C1 (stereo in doubt; (-)-1a) [listing 2 of 2 here]			> 10000	14	> 10000	44	

Structure (SMILES)	Ratio Ki (Homo sapiens [1])	Ki (Mu-type opioid receptor [3]) [nM]	Ki [4] [nM]	Ki [5] [nM]	Ki [6] [nM]	Ki [7] [nM]	also measured
COc1cccc2c1O[C@H]1CCC[C@H]3CN(CC4CC4)CC[C@@]231 (stereo in doubt; (-)-3b) [listing 2 of 2 here]		30	3270	41	285	544	
COc1cccc2c1O[C@H]1CCC[C@H]3CN(CCc4ccccc4)CC[C@@]231 (stereo in doubt; (+)-3c) [listing 2 of 2 here]	7.9						Ratio Ki (Rattus norvegicus): 9.2; Ratio Ki (Homo sapiens [2]): 58
COc1cccc2c1O[C@H]1CCC[C@@H]3CN(C)CC[C@@]231 (stereo in doubt; (-)-4) [listing 1 of 2 here]		27		565		1050	
COc1cccc2c1O[C@H]1CCC[C@@H]3CN(C)CC[C@@]231 (stereo in doubt; (+)-4) [listing 2 of 2 here]		> 10000		1850		> 10000	
CC(C)=CCN1CC[C@@]2(C)c3cc(O)ccc3C[C@@H]1[C@@H]2C			56				
COc1cccc2c1O[C@H]1CCC[C@H]3CN(CC4CC4)CC[C@@]231 (stereo in doubt; (+)-3b) [listing 1 of 2 here]		> 10000	4370	> 10000	62	> 10000	
COc1cccc2c1O[C@H]1CCC[C@@H]3CN(C)CC[C@@]231 (stereo in doubt; (-)-4) [listing 2 of 2 here]	21						Ratio Ki (Homo sapiens [2]): 39
Oc1cccc2c1O[C@H]1CCC[C@H]3CN(CCc4ccccc4)CC[C@@]231 (stereo in doubt; (+)-1c) [listing 2 of 2 here]		275	263	1240	131	5000	
COc1cccc2c1O[C@H]1CCC[C@H]3CN(CC4CC4)CC[C@@]231 (stereo in doubt; (+)-3b) [listing 2 of 2 here]							Ratio Ki (Rattus norvegicus): 71
CN1CC[C@]23c4cccc(O)c4O[C@H]2CCC[C@@H]3C1 (stereo in doubt; (-)-5)				> 10000		> 10000	
Oc1cccc2c1O[C@H]1CCC[C@H]3CN(CCc4ccccc4)CC[C@@]231 (stereo in doubt; (-)-1c) [listing 1 of 2 here]		0.3	5380	15	239	6	
Oc1cccc2c1O[C@H]1CCC[C@H]3CN(CC4CC4)CC[C@@]231 (stereo in doubt; (-)-1b) [listing 2 of 2 here]		0.08	> 10000	0.1	399	2	Kd [14]: 20 nM; Kd (Mu-type opioid receptor [15]): 0.22 nM
CN1CC[C@]23c4cccc(O)c4O[C@H]2CCC[C@H]3C1 (stereo in doubt; (+)-1a)				6900	2010	> 10000	
COc1cccc2c1O[C@H]1CCC[C@H]3CN(C)CC[C@@]231 (stereo in doubt; (+)-3a) [listing 2 of 2 here]	0.95						Ratio Ki (Rattus norvegicus): > 15
CC(C)=CCN1CC[C@]2(C)c3cc(O)ccc3C[C@H]1[C@H]2C [(+)-PENTAZOCINE]			1360				
Oc1cccc2c1O[C@H]1CCC[C@H]3CN(CCc4ccccc4)CC[C@@]231 (stereo in doubt; (-)-1c) [listing 2 of 2 here]	50						Ke [12]: 130 nM; Emax [16]: 64%; ED50 (Mu-type opioid receptor [13]): 10 nM; ED50 [17]: 148 nM; Ratio Ki (Rattus norvegicus): 23; Ratio Ki (Homo sapiens [2]): 20
CN1CC[C@]23c4cccc(O)c4O[C@H]2CCC[C@@H]3C1 (stereo in doubt; (+)-5)							Ki ([5]; cho): > 10000 nM; Ki ([7]; cho): > 10000 nM
